Calls of active or inactive are those of the source. The calls are words filed in the database; no cut-off is given here.
How the values were obtained:
[1] = target: T1, Metabotropic glutamate receptor 4 (Homo sapiens, UniProt Q14833); experiment: (§1) Positive allosteric modulation of human mGlu4 receptor expressed in CHO cells co-expressing Gqi5 assessed as increase in glutamate-induced calcium mobilization preincubated for 142 secs followed by EC20 glutamate addition and subsequent EC80 glutamate addition after 147 secs by Fluo-4-AM dye based fluorescence assay; type: functional, cell-based
T1 sequence (Q14833 whole entry): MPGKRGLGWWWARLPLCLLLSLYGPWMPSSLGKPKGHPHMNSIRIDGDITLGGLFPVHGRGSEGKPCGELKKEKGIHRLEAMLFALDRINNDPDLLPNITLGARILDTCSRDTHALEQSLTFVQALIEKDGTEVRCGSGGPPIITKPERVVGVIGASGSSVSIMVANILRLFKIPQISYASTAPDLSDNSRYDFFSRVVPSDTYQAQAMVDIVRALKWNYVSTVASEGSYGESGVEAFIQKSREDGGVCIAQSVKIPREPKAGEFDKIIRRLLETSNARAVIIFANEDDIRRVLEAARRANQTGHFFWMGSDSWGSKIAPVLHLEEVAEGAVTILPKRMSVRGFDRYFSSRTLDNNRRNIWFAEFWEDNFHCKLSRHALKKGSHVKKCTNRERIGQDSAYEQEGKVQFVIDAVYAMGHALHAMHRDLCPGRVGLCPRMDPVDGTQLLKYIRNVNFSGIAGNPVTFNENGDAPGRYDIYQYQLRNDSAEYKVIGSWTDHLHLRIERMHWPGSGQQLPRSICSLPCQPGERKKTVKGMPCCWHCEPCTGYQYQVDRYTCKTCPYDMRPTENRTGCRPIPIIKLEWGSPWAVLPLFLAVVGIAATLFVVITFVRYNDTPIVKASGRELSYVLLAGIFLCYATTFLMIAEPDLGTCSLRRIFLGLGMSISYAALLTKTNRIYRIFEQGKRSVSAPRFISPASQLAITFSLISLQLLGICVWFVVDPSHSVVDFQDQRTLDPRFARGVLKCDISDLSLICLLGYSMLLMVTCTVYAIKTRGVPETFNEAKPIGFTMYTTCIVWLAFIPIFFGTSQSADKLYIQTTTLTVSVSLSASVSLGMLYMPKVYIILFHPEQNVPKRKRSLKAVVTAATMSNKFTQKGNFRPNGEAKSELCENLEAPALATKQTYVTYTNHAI
Summary of the method: (§2)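 CHO cells expressing human mGlu4 and Gqi5, plated at 30,000 cells/well and grown overnight at 37 °C, 5% CO2. Cells were loaded with 1 μM Fluo-4 AM for 45 min at 37 °C in HBSS/20 mM HEPES/2.5 mM probenecid. Compounds were run as 10-point, 1:3 dilution series. After 142 s, EC20 glutamate was added; 147 s later, EC80 glutamate. Fluorescence was normalized to the maximal glutamate response. EC50 and %Glu Max were fitted by four-parameter logistic, with maximum normalized to PHCCC.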

[2] = target: T1, Metabotropic glutamate receptor 4; experiment: as §1, with “measured” for “subsequent EC80 glutamate addition”, “assay relative to control” for “assay”; type: functional, cell-based; summary of the method: as §2
[3] = target: T2, AhR (read out as CYP1A2 induction) (Homo sapiens, UniProt P35869); experiment: Activation of AhR (unknown origin) assessed as CYP1A2 induction relative to control; type: ADME
T2 sequence (P35869 whole entry): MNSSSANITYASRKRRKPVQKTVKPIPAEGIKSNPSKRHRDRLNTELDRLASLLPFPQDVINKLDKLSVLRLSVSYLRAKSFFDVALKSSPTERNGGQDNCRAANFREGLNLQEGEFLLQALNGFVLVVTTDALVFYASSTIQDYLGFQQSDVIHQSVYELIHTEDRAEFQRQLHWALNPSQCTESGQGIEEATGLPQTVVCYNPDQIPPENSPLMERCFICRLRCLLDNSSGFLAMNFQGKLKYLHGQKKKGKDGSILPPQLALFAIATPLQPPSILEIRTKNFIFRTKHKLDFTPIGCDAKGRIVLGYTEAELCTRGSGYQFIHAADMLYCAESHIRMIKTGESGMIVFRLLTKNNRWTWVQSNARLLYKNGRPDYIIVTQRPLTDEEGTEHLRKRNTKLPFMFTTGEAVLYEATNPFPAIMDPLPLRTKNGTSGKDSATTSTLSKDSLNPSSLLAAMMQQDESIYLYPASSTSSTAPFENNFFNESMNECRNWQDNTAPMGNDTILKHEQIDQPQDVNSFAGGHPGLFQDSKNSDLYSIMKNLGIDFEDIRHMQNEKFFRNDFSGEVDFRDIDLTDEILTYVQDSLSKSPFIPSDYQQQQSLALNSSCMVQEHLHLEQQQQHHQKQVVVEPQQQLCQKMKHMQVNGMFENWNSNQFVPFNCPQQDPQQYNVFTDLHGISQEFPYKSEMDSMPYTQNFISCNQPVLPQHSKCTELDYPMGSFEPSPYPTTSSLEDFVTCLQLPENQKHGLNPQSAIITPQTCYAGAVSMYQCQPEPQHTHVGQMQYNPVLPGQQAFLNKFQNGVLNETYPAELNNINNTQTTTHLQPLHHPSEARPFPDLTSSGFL

[4] = Intrinsic clearance in human liver microsomes at 1 uM preincubated for 5 mins followed by NADPH addition measured up to 45 mins by LC-MS/MS analysis; type: ADME, Microsome; conditions: read-out: CLH
Summary of the method: (§3)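 Intrinsic and predicted hepatic clearance derived from liver microsome incubations.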

[5] = Intrinsic clearance in rat liver microsomes at 1 uM preincubated for 5 mins followed by NADPH addition measured up to 45 mins by LC-MS/MS analysis; type: ADME, Microsome; conditions: read-out: CLH; summary of the method: as §3
[6] = Fraction unbound in human plasma after 4 hrs by equilibrium dialysis method; type: ADME, cell-free
[7] = Fraction unbound in rat plasma after 4 hrs by equilibrium dialysis method; type: ADME, cell-free
[8] = target: T3, Cytochrome P450 1A2 (Homo sapiens, UniProt P05177); experiment: Inhibition of CYP1A2 in human liver microsomes using phenacetin as substrate preincubated for 15 mins followed by substrate addition and measured after 8 mins by LC-MS/MS analysis; type: ADME
T3 sequence (P05177 whole entry): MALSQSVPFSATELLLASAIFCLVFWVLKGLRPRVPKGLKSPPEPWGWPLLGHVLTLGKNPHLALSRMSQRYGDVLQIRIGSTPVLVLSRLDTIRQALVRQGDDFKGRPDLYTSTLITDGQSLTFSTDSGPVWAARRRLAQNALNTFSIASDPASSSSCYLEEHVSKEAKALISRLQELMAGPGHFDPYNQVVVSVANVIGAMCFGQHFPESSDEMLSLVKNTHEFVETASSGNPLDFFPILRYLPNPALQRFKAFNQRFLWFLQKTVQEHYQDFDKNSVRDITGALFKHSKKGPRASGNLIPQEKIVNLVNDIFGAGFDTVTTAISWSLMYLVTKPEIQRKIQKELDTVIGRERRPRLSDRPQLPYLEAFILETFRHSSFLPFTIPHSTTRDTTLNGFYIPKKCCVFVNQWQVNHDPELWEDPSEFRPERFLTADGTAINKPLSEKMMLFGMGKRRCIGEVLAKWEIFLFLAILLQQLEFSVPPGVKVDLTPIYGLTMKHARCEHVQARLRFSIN
Summary of the method: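 IC50 for CYP1A2 inhibition determined in human liver microsomes using specific probe substrate-metabolite pairs.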

[9] = target: Metabotropic glutamate receptor 4 (Rattus norvegicus, UniProt P31423); experiment: (§4) Positive allosteric modulation of rat mGlu4 receptor expressed in HEK cells co-expressing GIRK1/2 assessed as increase in glutamate-induced thallium flux preincubated for 140 secs followed by glutamate addition and measured after 2.5 mins by FluoZin-2-AM dye based fluorescence assay; type: cell-based
Sequence of Metabotropic glutamate receptor 4 (Rattus norvegicus, UniProt P31423) (P31423 whole entry): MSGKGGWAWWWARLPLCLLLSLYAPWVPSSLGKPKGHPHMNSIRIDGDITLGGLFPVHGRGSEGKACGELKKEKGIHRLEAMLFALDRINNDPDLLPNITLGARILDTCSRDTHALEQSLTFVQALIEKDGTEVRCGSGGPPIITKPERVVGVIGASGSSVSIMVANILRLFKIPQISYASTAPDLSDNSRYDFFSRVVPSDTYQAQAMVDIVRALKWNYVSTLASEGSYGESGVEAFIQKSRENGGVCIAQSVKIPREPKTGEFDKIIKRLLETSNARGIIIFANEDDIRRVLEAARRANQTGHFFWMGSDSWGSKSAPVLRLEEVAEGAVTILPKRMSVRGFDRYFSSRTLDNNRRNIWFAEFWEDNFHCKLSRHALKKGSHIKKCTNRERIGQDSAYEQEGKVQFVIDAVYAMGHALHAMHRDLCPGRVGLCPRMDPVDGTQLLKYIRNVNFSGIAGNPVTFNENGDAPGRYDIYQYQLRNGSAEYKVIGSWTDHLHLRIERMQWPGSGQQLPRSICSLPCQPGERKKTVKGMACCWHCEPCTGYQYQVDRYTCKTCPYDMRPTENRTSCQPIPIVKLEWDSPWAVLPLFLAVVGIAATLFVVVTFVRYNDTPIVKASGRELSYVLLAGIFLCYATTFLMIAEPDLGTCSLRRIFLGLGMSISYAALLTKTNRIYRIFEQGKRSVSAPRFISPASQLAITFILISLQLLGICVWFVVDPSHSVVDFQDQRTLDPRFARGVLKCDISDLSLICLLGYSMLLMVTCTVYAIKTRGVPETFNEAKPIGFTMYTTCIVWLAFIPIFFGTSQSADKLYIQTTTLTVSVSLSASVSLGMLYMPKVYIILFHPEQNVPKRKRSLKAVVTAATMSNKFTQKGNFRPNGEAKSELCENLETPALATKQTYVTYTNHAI
Summary of the method: (§5)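 HEK cells co-expressing rat mGlu4 and GIRK1/2 were loaded for 1 h at room temperature with FluoZin-2 AM (330 nM final) in HBSS/20 mM HEPES pH 7.4. Compound was incubated 140 s, then thallium buffer with or without agonist was added. Reading continued for 2.5 min at room temperature. Potency was fitted by four-parameter logistic.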

[10] = target: Metabotropic glutamate receptor 4 (Rattus norvegicus) (UniProt P31423); experiment: as §4, with “assay relative to control” for “assay”; type: cell-based; summary of the method: as §5
Sequence of Metabotropic glutamate receptor 4 (Rattus norvegicus) (P31423 whole entry): as above

[11] = Clearance in rat administered as iv cassette dose; type: ADME, organism-based; conditions: in vivo
Summary of the method: (§6)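 IV cassette in male Sprague-Dawley rats (~300 g, n = 1 per experiment), cannulated in carotid artery and jugular vein and acclimated about one week. Plasma clearance, Vss, t1/2 and MRT were derived.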

[12] = Volume of distribution at steady state in rat administered as iv cassette dose; type: ADME, organism-based; conditions: in vivo, read-out: Vdss; summary of the method: as §6
[13] = MRT in rat administered as iv cassette dose; type: ADME, organism-based; conditions: in vivo; summary of the method: as §6
[14] = Half life in rat administered as iv cassette dose; type: ADME, organism-based; conditions: in vivo; summary of the method: as §6
[15] = Plasma concentration in rat administered as iv cassette dose; type: ADME, organism-based; conditions: in vivo
Summary of the method: (§7)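 Cassette dosing in male Sprague-Dawley rats (~300 g, n = 1 per experiment), with carotid artery and jugular vein catheters. Animals acclimated about one week with food and water ad libitum. Plasma (ng/mL) and brain (ng/g) levels were measured and Kp calculated.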

[16] = Drug uptake in rat brain administered as iv cassette dose; type: ADME, organism-based; conditions: in vivo; summary of the method: as §7
[17] = Brain to plasma partition coefficient, Kp of the compound in rat administered as iv cassette dose; type: ADME, organism-based; summary of the method: as §7
[18] = test system: Rattus norvegicus; experiment: Reversal of haloperidol-induced catalepsy in Sprague-Dawley rat assessed as decrease in latency to remove forepaws from bar at 10 mg/kg, po administered 30 mins prior to test; type: functional, organism-based
Summary of the method: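 Male Sprague-Dawley rats were randomized and given haloperidol 0.75 mg/kg i.p., then 60 min in home cage. Vehicle or compound (10 mg/kg) was given orally 30 min before catalepsy testing, N = 11–12 rats/group. Data analyzed by one-way ANOVA with Dunnett's test versus vehicle + haloperidol.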

Row | Structure (SMILES) | EC50 [1] | %max [2] | Emax [3] | CLint scaled at 1 µM [4] | CLint scaled at 1 µM [5] | fraction unbound at 4 h [6] | fraction unbound at 4 h [7] | IC50 [8] | EC50 [9] | %max [10] | clearance [11] | Vd [12] | MRT [13] | half-life [14] | Cp [15] | Drug uptake [16] | Kp ([17]; brain and plasma, read-out: Kp) | Drug uptake ([16]; BLD = below limit of detection) | Kp ([17]; brain, BLD = below limit of detection) | Activity [18]
1 | O=C(c1nsc2cc(Nc3n[nH]c4cccnc34)ccc12)N1CCC(F)(F)CC1 | 52.4 nM | 71% |  | 54 mL/min/kg | 393 mL/min/kg | 0.021 | 0.029 | > 30000 nM | 139 nM | 103% |  |  |  |  | 249 ng/mL | 35.5 ng/g | 0.14 |  |  | 
2 | Cc1noc2ccc(Nc3n[nH]c4ncccc34)cc12 | 227 nM | 81.9% | > 50% | 81.4 mL/min/kg | 30.1 mL/min/kg | 0.066 | 0.079 | 700 nM | 209 nM | 108% | 38 mL/min/kg | 2.5 L/kg | 60.6 min | 107 min |  |  |  |  |  | 
3 | O=C(NC1CC(F)(F)C1)c1nsc2cc(Nc3n[nH]c4nccnc34)ccc12 | 26 nM | 68.1% |  | 2.6 mL/min/kg | 8.3 mL/min/kg | 0.004 | 0.007 | > 30000 nM | 82.2 nM | 86.6% |  |  |  |  | 690 ng/mL | 55.6 ng/g | 0.08 |  |  | 
4 | Cc1noc2ccc(Nc3n[nH]c4cc(F)cnc34)cc12 | 1570 nM | 80.6% | > 50% | 24.2 mL/min/kg | 33.4 mL/min/kg | 0.054 | 0.076 | < 100 nM | 123 nM | 111% | 64.6 mL/min/kg | 2 L/kg | 31.6 min | 54.8 min |  |  |  |  |  | 
5 | Fc1ccc(Nc2n[nH]c3cccnc23)cc1Cl |  |  |  |  |  |  |  |  |  |  |  |  |  |  |  |  |  |  |  | Active
6 | Cc1noc2c(F)cc(Nc3n[nH]c4ncccc34)cc12 | 122 nM | 74.7% | > 50% | 50.2 mL/min/kg | 110 mL/min/kg | 0.028 | 0.033 | < 100 nM | 169 nM | 114% | 30.5 mL/min/kg | 1.2 L/kg | 38 min | 34.7 min |  |  |  |  |  | 
7 | c1cnc2c(Nc3ccc4c(C5CCCC5)noc4c3)n[nH]c2n1 | 514 nM | 85.5% |  | 42.3 mL/min/kg | 281 mL/min/kg | 0.013 | 0.008 | 3000 nM | 518 nM | 102% | 23.2 mL/min/kg |  |  | 45.9 min | 117 ng/mL | 145 ng/g | 1.2 |  |  | 

Second part, led by results:

Row | EC50 [1] | %max [2] | Emax [3] | CLint scaled at 1 µM [4] | CLint scaled at 1 µM [5] | fraction unbound at 4 h [6] | fraction unbound at 4 h [7] | IC50 [8] | EC50 [9] | %max [10] | clearance [11] | Vd [12] | MRT [13] | half-life [14] | Cp [15] | Drug uptake [16] | Kp ([17]; brain and plasma, read-out: Kp) | Drug uptake ([16]; BLD = below limit of detection) | Kp ([17]; brain, BLD = below limit of detection) | Structure (SMILES) | Activity [18]
8 | 274 nM | 77.7% | > 50% | 31.1 mL/min/kg | 66.4 mL/min/kg | 0.029 | 0.05 | < 100 nM | 53 nM | 114% | 81.1 mL/min/kg | 3.1 L/kg | 38.4 min | 31.2 min |  |  |  |  |  | Cc1noc2c(F)cc(Nc3n[nH]c4cccnc34)cc12 | 
9 | 137 nM | 85.4% | > 50% | 114 mL/min/kg | 3 mL/min/kg | 0.066 | 0.064 | 200 nM | 65 nM | 127% | 24.3 mL/min/kg | 0.9 L/kg | 37.2 min | 28.6 min |  |  |  |  |  | Cc1noc2ccc(Nc3n[nH]c4nccnc34)cc12 | 
10 | 68.1 nM | 76.7% |  | 298 mL/min/kg | 2940 mL/min/kg | 0.006 | < 0.001 |  |  |  |  |  |  |  | 511 ng/mL |  |  | Bld | Bld | CN(C(=O)c1nsc2cc(Nc3n[nH]c4cccnc34)ccc12)C1CC(F)(F)C1 | 

— ChEMBL document CHEMBL4308847, “Discovery, Structure-Activity Relationship, and Biological Characterization of a Novel Series of 6-((1 H-Pyrazolo[4,3- b]pyridin-3-yl)amino)-benzo[ d]isothiazole-3-carboxamides as Positive Allosteric Modulators of the Metabotropic Glutamate Receptor 4 (mGlu4)” (J Med Chem, 2018)
